# Tests used:
# Rattus norvegicus [1] = assay: Antineuropathic pain activity in rat spinal nerve ligation model assessed as effect on mechanical allodynia by measuring frequency of paw withdrawal at 100 mg/kg, po measured at 1 hr relative to control; assay type: functional
# Summary of the method: (§1)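 Spinal nerve ligation rats tested 2 weeks after nerve surgery, 100 mg/kg oral, n = 4 per group. Behaviour re-tested at 1, 3 and 5 h after dosing. Mechanical allodynia: von Frey filament applied five times, every 3–4 s, to the hind paw on a wire mesh floor. Cold allodynia: acetone applied to the plantar hind paw on a metal mesh floor.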
# Rattus norvegicus [2] = assay: Antineuropathic pain activity in rat spinal nerve ligation model assessed as effect on cold allodynia by measuring frequency of paw withdrawal at 100 mg/kg, po measured at 1 hr relative to control; assay type: functional; summary of the method: as §1
# Rattus norvegicus [3] = assay: Antineuropathic pain activity in rat spinal nerve ligation model assessed as effect on mechanical allodynia by measuring frequency of paw withdrawal at 100 mg/kg, po measured at 3 hrs relative to control; assay type: functional; summary of the method: as §1
# Rattus norvegicus [4] = assay: Antineuropathic pain activity in rat spinal nerve ligation model assessed as effect on mechanical allodynia by measuring frequency of paw withdrawal at 100 mg/kg, po measured at 5 hrs relative to control; assay type: functional; summary of the method: as §1
# Rattus norvegicus [5] = assay: Antineuropathic pain activity in rat spinal nerve ligation model assessed as effect on cold allodynia by measuring frequency of paw withdrawal at 100 mg/kg, po measured at 3 hrs relative to control; assay type: functional; summary of the method: as §1
# Rattus norvegicus [6] = assay: Antineuropathic pain activity in rat spinal nerve ligation model assessed as effect on cold allodynia by measuring frequency of paw withdrawal at 100 mg/kg, po measured at 5 hrs relative to control; assay type: functional; summary of the method: as §1
# [7] = target: T1, Voltage-dependent T-type calcium channel subunit alpha-1H (Homo sapiens, UniProt O95180); assay: Inhibition of Cav3.2 alpha1H (unknown origin) expressed in HEK293 cells assessed as decrease in KCl-induced depolarization mediated intracellular Ca2+ level at 10 uM by fluo3/AM based high throughput screening assay relative to control; assay type: cell-based
# T1 sequence (O95180 whole entry): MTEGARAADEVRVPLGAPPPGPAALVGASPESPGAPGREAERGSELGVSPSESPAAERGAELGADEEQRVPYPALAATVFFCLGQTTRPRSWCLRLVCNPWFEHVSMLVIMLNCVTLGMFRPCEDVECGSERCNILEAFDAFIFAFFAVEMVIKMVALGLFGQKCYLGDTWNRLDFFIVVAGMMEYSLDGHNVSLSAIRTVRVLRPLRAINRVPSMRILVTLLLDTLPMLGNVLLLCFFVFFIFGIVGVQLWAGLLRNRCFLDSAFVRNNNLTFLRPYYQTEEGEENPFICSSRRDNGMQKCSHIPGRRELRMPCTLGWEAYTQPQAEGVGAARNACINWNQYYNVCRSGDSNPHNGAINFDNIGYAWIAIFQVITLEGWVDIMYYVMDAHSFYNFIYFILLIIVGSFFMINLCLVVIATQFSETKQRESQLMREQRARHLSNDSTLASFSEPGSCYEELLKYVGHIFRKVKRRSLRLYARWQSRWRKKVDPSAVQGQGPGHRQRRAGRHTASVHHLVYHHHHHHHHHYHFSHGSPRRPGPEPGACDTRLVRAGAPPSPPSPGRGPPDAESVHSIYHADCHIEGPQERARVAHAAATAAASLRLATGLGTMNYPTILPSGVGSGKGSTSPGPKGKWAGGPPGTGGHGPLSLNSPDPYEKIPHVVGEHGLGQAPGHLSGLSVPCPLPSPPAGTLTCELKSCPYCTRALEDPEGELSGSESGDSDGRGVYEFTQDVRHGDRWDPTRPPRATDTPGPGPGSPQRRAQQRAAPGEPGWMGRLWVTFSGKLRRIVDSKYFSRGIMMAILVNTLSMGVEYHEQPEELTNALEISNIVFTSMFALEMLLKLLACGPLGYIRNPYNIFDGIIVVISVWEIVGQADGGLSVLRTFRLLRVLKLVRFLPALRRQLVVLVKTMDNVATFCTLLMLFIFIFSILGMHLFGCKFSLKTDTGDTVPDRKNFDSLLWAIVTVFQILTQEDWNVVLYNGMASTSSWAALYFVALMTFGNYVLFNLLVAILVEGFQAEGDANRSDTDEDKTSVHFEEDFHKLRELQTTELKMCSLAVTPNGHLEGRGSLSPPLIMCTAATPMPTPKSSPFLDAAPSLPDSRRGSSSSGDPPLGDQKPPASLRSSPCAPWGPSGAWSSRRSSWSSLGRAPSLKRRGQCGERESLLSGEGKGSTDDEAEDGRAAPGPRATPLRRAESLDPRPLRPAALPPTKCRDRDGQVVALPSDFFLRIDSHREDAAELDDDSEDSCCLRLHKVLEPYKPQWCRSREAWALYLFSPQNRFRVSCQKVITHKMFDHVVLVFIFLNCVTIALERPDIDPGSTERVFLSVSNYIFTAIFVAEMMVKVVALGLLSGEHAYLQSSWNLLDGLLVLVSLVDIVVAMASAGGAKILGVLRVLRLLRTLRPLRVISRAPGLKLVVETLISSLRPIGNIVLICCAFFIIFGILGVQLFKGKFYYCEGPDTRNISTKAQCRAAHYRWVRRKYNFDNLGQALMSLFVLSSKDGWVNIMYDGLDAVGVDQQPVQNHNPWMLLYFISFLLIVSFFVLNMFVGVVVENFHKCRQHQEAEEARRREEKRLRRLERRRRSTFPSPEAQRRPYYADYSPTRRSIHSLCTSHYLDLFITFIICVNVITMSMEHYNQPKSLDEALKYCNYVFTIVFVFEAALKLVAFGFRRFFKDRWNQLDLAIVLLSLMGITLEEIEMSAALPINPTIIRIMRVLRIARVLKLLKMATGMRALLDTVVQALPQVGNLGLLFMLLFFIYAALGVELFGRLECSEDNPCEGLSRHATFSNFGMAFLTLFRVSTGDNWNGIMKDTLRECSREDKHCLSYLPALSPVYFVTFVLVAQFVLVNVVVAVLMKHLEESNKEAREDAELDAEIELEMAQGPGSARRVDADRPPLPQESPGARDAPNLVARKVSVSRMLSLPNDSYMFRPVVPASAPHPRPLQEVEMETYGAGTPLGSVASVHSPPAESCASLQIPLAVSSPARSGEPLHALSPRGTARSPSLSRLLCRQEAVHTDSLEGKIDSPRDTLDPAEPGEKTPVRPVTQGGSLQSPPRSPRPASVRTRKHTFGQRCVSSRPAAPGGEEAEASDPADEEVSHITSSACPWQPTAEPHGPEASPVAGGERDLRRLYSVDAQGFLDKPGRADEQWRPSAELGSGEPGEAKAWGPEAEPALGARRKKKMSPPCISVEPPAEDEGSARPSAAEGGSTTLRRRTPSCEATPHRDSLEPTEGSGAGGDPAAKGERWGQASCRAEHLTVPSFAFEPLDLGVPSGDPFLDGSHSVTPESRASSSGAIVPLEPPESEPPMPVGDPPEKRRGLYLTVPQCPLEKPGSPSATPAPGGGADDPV
# Summary of the method: (§2)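 HEK293 cells stably expressing Cav3.1 or Cav3.2 plated at 4 × 10⁴ cells/well and used the next day. Loaded 60 min at room temperature with […] fluo3/AM plus 0.001% Pluronic F-127 in HEPES-buffered saline (1.8 mM CaCl₂, pH 7.4). Ca²⁺ fluorescence read on FDSS6000 as % inhibition, compound at […].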
# [8] = target: T2, Voltage-dependent T-type calcium channel subunit alpha-1G (Homo sapiens, UniProt O43497); assay: Inhibition of Cav3.1 alpha1G (unknown origin) expressed in HEK293 cells assessed as decrease in KCl-induced depolarization mediated intracellular Ca2+ level at 10 uM by fluo3/AM based high throughput screening assay relative to control; assay type: cell-based; summary of the method: as §2
# T2 sequence (O43497 whole entry): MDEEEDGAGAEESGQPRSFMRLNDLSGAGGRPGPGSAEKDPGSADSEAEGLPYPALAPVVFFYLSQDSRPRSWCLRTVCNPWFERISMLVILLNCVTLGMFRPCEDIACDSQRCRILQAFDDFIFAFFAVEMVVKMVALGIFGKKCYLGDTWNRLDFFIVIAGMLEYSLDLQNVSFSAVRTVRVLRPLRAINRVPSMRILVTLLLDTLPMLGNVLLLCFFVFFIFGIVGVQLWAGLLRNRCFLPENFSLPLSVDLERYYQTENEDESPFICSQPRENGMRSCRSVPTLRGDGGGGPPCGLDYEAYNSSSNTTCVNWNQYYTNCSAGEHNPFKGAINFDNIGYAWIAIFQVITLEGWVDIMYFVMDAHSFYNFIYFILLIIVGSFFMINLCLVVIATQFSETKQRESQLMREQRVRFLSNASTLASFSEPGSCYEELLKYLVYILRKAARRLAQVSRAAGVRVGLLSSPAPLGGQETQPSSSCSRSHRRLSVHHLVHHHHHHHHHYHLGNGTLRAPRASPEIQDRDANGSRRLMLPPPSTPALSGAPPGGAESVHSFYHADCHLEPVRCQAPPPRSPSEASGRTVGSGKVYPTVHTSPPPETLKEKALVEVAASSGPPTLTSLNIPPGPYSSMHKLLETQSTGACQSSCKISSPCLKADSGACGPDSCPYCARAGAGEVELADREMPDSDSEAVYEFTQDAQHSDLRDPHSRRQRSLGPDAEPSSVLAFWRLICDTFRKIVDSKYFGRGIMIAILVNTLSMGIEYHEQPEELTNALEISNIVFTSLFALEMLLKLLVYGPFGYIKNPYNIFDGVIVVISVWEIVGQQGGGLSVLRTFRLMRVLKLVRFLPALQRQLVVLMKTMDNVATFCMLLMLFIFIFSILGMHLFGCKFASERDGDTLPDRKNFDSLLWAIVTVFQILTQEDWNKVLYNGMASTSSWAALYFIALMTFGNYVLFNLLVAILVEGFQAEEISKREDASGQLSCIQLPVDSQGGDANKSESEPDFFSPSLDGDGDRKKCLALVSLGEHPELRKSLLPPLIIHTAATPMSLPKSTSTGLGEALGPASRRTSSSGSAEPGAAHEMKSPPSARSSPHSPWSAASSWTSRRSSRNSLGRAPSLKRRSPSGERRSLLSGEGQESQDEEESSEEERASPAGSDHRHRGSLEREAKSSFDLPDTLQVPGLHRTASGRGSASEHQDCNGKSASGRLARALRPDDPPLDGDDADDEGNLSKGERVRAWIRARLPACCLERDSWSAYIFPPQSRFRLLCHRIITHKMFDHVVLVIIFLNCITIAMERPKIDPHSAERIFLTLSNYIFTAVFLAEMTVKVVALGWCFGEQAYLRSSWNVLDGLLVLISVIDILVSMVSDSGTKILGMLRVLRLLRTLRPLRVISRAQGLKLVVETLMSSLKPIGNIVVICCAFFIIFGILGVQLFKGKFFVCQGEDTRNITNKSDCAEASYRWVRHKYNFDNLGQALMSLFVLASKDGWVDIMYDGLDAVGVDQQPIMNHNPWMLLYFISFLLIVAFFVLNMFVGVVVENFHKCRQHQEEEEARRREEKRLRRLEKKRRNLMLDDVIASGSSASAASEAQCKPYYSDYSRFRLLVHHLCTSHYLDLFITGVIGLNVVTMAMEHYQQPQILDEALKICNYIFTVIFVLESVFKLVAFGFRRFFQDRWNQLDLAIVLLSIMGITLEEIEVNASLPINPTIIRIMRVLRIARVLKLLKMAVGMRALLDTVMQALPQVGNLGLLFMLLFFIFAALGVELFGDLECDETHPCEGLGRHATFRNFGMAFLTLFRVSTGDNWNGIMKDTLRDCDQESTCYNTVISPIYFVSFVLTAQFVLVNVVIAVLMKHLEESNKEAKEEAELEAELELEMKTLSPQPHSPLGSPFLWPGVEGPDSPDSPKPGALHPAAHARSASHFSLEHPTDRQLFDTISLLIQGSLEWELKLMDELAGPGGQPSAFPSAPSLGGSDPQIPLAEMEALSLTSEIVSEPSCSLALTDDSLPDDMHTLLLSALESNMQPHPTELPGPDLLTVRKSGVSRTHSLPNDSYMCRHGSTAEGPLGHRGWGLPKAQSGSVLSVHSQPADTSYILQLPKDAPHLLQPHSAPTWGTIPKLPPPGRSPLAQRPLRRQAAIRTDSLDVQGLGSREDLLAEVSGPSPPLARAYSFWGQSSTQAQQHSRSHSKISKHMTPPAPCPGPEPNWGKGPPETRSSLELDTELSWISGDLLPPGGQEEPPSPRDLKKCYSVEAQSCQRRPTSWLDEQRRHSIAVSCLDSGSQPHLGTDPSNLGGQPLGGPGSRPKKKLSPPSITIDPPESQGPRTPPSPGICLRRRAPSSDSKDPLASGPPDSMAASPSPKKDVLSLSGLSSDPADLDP
# Rattus norvegicus [9] = assay: Antineuropathic pain activity in rat spinal nerve ligation model assessed as effect on mechanical allodynia by measuring frequency of paw withdrawal at 100 mg/kg, po measured at 1 hr relative to gabapentin; assay type: functional; summary of the method: as §1
# [10] = target: T2, Voltage-dependent T-type calcium channel subunit alpha-1G; assay: Inhibition of Cav3.1 alpha1G (unknown origin) expressed in HEK293 cells by whole-cell patch clamp method; assay type: cell-based
# Summary of the method: (§3)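 Whole-cell patch clamp on HEK293 cells expressing Cav3.1 or Cav3.2. T-type currents evoked every 15 s by a 50-ms step from −100 mV to −30 mV. External solution (mM): 140 NaCl, 2 CaCl₂, 10 HEPES, 10 glucose, pH 7.4.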
# [11] = target: T1, Voltage-dependent T-type calcium channel subunit alpha-1H; assay: Inhibition of Cav3.2 alpha1H (unknown origin) expressed in HEK293 cells by whole-cell patch clamp method; assay type: cell-based; summary of the method: as §3
# Homo sapiens = organism: Homo sapiens; assay: Inhibition of N-type Ca2+ channel (unknown origin) at 10 uM by whole-cell patch clamp method relative to control
# [12] = target: Voltage-gated inwardly rectifying potassium channel KCNH2 (Homo sapiens, UniProt Q12809); assay: Inhibition of human ERG expressed in CHOK1 cells by whole-cell patch clamp method; assay type: cell-based, CHO-K1
# CYP1A2 = target: T3, CYP1A2 (Homo sapiens, UniProt P05177); assay: Inhibition of human CYP1A2 assessed as remaining activity at 10 uM using vivid CYP450 substrate measured after 15 mins by fluorescence assay relative to alpha-naphthoflavon; assay type: ADME; settings: probe vivid CYP450 substrate, read-out: Activity
# T3 sequence (P05177 whole entry): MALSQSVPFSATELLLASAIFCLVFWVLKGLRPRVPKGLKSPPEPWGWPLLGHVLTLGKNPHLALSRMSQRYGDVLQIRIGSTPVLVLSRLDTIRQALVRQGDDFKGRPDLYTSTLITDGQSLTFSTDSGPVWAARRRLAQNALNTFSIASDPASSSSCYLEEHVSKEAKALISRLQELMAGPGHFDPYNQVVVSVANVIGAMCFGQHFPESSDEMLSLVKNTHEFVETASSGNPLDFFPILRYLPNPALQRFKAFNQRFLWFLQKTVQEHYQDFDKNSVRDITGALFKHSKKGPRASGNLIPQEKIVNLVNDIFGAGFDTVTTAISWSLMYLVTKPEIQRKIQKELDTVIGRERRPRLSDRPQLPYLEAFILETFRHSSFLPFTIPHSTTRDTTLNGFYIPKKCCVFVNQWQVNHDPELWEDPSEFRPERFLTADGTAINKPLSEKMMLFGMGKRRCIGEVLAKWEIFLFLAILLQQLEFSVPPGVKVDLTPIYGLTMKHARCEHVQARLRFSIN
# Summary of the method: (§4)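 Vivid fluorescence CYP assay: test compound at […] in water, mixed with BACULOSOMES master pre-mix and regeneration system, preincubated 15 min at 37 °C. Reaction started with Vivid substrate and NADPH. Remaining activity read by fluorescence as % of control, triplicate, mean ± SD. Isoform-specific reference inhibitors: α-naphthoflavone (1A2), sulfaphenazole (2C9), quinidine (2D6), ketoconazole (3A4).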
# CYP2D6 = CYP2D6 (Homo sapiens, UniProt P10635); assay: Inhibition of human CYP2D6 assessed as remaining activity at 10 uM using vivid CYP450 substrate measured after 15 mins by fluorescence assay relative to quinidine; assay type: ADME; settings: probe vivid CYP450 substrate, read-out: Activity; summary of the method: as §4
# CYP2C9 = CYP2C9 (Homo sapiens, UniProt P11712); assay: Inhibition of human CYP2C9 assessed as remaining activity at 10 uM using vivid CYP450 substrate measured after 15 mins by fluorescence assay relative to sulfaphenazol; assay type: ADME; settings: probe vivid CYP450 substrate, read-out: Activity; summary of the method: as §4
# CYP3A4 = CYP3A4 (Homo sapiens, UniProt P08684); assay: Inhibition of human CYP3A4 assessed as remaining activity at 10 uM using vivid CYP450 substrate measured after 15 mins by fluorescence assay relative to ketoconazole; assay type: ADME; settings: probe vivid CYP450 substrate, read-out: Activity; summary of the method: as §4
# [13] = Metabolic stability in human liver microsomes assessed as compound remaining at 1 uM in presence of NADPH as cofactor by LC-MS/MS method; assay type: ADME; settings: read-out: Stability
# Summary of the method: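 Pooled mixed-gender human liver microsomes incubated with compound at 37 °C with NADPH as cofactor. Result given as % parent compound remaining.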
# Rattus norvegicus [14] = assay: Antineuropathic pain activity in rat spinal nerve ligation model assessed as effect on cold allodynia by measuring frequency of paw withdrawal at 100 mg/kg, po measured at 1 hr relative to gabapentin; assay type: functional; summary of the method: as §1
# Rattus norvegicus [15] = assay: Poteny index, ratio of test compound to gabapentin antineuropathic pain activity in rat spinal nerve ligation model assessed as effect on mechanical allodynia by measuring frequency of paw withdrawal at 100 mg, po measured after 1 hr; assay type: functional
# Rattus norvegicus [16] = assay: Poteny index, ratio of test compound to mibefradil antineuropathic pain activity in rat spinal nerve ligation model assessed as effect on mechanical allodynia by measuring frequency of paw withdrawal at 100 mg, po measured after 1 hr; assay type: functional
# Rattus norvegicus [17] = assay: Antineuropathic pain activity in rat spinal nerve ligation model assessed as effect on mechanical allodynia by measuring frequency of paw withdrawal at 100 mg/kg, po measured at 3 hrs relative to gabapentin; assay type: functional; summary of the method: as §1
# Rattus norvegicus [18] = assay: Antineuropathic pain activity in rat spinal nerve ligation model assessed as effect on mechanical allodynia by measuring frequency of paw withdrawal at 100 mg/kg, po measured at 5 hrs relative to gabapentin; assay type: functional; summary of the method: as §1
# Rattus norvegicus [19] = assay: Antineuropathic pain activity in rat spinal nerve ligation model assessed as effect on cold allodynia by measuring frequency of paw withdrawal at 100 mg/kg, po measured at 3 hrs relative to gabapentin; assay type: functional; summary of the method: as §1
# Rattus norvegicus [20] = assay: Antineuropathic pain activity in rat spinal nerve ligation model assessed as effect on cold allodynia by measuring frequency of paw withdrawal at 100 mg/kg, po measured at 5 hrs relative to gabapentin; assay type: functional; summary of the method: as §1
SMILES,MPE (Rattus norvegicus [1]),MPE (Rattus norvegicus [2]),MPE (Rattus norvegicus [3]),MPE (Rattus norvegicus [4]),MPE (Rattus norvegicus [5]),MPE (Rattus norvegicus [6]),inhibition [7],inhibition [8],MPE (Rattus norvegicus [9]),MPE (Rattus norvegicus [14]),MPE (Rattus norvegicus [17]),MPE (Rattus norvegicus [18]),MPE (Rattus norvegicus [19]),MPE (Rattus norvegicus [20]),further results
NCC1(CC(=O)O)CCCCC1 [GABAPENTIN],11.03%,44.01%,56.94%,45.28%,80.51%,43.66%,,,,,,,,,
Cc1cc(I)ccc1S(=O)(=O)NCc1cc(CC(C)C)n(-c2ccccc2)n1,,,,,,,26.6%,22.6%,,,,,,,
CC(C)Cc1cc(CNS(=O)(=O)c2ccccc2)nn1-c1ccccc1,45.95%,103.9%,36.45%,30.91%,81.73%,74.17%,63.9%,61.4%,416.59%,236.08%,64.01%,68.26%,101.52%,169.88%,"IC50 [10]: 5.65 µM; IC50 [11]: 5.8 µM; inhibition (Homo sapiens): 38.2%; IC50 [12]: 21 µM; activity at 0.25 h, 10 µM (CYP1A2): 36.6%; activity at 0.25 h, 10 µM (CYP2D6): 208%; activity at 0.25 h, 10 µM (CYP2C9): 38.4%; activity at 0.25 h, 10 µM (CYP3A4): 69.6%; remaining at 1 µM [13]: 13.9%; Ratio (Rattus norvegicus [15]): 3; Ratio (Rattus norvegicus [16]): 3"
CC(C)Cc1cc(CNS(=O)(=O)c2cccc3ccccc23)nn1-c1ccccc1,,,,,,,25.2%,24.3%,,,,,,,
COCC(=O)O[C@]1(CCN(C)CCCc2nc3ccccc3[nH]2)CCc2cc(F)ccc2[C@@H]1C(C)C [MIBEFRADIL],17.29%,25.25%,41.44%,41.76%,34.77%,63.33%,,,156.75%,57.37%,72.78%,92.23%,43.19%,145.05%,
CC(C)Cc1cc(CNS(=O)(=O)c2cccc(Cl)c2)nn1-c1ccccc1,,,,,,,55.7%,57.6%,,,,,,,
CC(C)Cc1cc(CNS(=O)(=O)c2ccc3ccccc3c2)nn1-c1ccccc1,,,,,,,24.9%,19.8%,,,,,,,
CC(C)Cc1cc(CNS(=O)(=O)c2c(F)cccc2F)nn1-c1ccccc1,,,,,,,69.3%,45.1%,,,,,,,
CC(C)Cc1cc(CNS(=O)(=O)CCc2ccccc2)nn1-c1ccccc1,-3.8%,3.08%,-7.3%,-4.68%,9.07%,3.08%,68.6%,70.5%,-34.45%,7%,-12.82%,-10.34%,11.27%,7.05%,"IC50 [10]: 12.4 µM; IC50 [11]: 14.6 µM; inhibition (Homo sapiens): 42.2%; activity at 0.25 h, 10 µM (CYP2D6): 45.2%; activity at 0.25 h, 10 µM (CYP2C9): 45.2%; activity at 0.25 h, 10 µM (CYP3A4): 38.7%; remaining at 1 µM [13]: 88.2%"
CC(C)Cc1cc(CNS(=O)(=O)c2c(Cl)cccc2Cl)nn1-c1ccccc1,,,,,,,56%,36.9%,,,,,,,

# Source: ChEMBL document CHEMBL3872218, “Synthesis and T-type calcium channel-blocking effects of aryl(1,5-disubstituted-pyrazol-3-yl)methyl sulfonamides for neuropathic pain treatment” (Eur J Med Chem, 2016)
